High-throughput results from PubChem.
Sampled rows, rich in hits. Any-hit rate of the full collection: about 1.6%.
PG9 Ab binder = small molecules binding HIV-1 gp120 antibody PG9 | TR-FRET gp120-PG9 antibody binding | AID 624416 | inhibition, % at 6.7 µM | 360,000 compounds, 0.43% hits; in the data active = inhibition above about 8.5%
NR2E3 ag-1 = human photoreceptor-specific nuclear receptor agonism; Q9Y5X4; CHO-S Gal4-NCOR/VP16-NR2E3 two-hybrid, luciferase; inhibition of corepressor binding, % at 3.98 µM; 360,000 compounds, 0.35% hits; AID 602229;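 active = inhibition above the mean of all tested compounds plus 3 SD, cut at about 70% in these data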;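 note: higher means lower luciferase signal from less NR2E3 corepressor binding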
PKA-R1A activ = activates the PKA-R1A holoenzyme complex. activation, % at 11.4 µM. 340,000 compounds, 0.083% hits. PKA-R1A dissociation, Cy5-IP20 fluorescence polarization; scaled: DMSO 0%, 113 µM cGMP 100%;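 active = percent activation above the mean of all tested compounds plus 3 SD, cut at about 19% in these data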;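 note: higher means more PKAc released from R1A so a rise in polarization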
PKA-R2B activ = PKA-R2B complex activation. 340,000 compounds, 0.079% hits. P22694+P31323. PKA-R2B holoenzyme dissociation, Cy5-IP20 fluorescence polarization; R2B truncated from residue 108, S112A mutant; 0% DMSO only, 100% 113 µM cGMP. AID 504700. activation, % at 11.4 µM;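 active = activation above a cutoff set at the mean over all compounds plus 3 SD, cut at about 18% in these data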;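 note: higher means more holoenzyme dissociation and a rise in polarization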
NR2E3 ag-2 = NR2E3 (human) agonism. Q9Y5X4. GST-NR2E3/biotin-RetCOR TR-FRET, 1536-well. inhibition of corepressor binding, % at 4.78 µM. 320,000 compounds, 0.12% hits;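 active = percent inhibition above the cutoff of mean plus 3 SD of all tested compounds, set per screening campaign, cut at about 20% in these data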
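system = GST-tagged NR2E3 plus biotinylated RetCOR corepressor | input = 1.35 nM GST-NR2E3 | also added = 7 nM biotin-RetCOR | schedule = 5 h incubation at 4 °C | measured by = TR-FRET with europium anti-GST and streptavidin-D2, 340 nm excitation | read-out = percent loss of FRET ratio relative to control wells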
NR1D1 modulator = modulates human Rev-erb alpha binding to DNA. 370,000 compounds, 0.79% hits. P20393. Rev-erbα–FITC-DNA binding, fluorescence polarization, 90 min. activity, % at 10 µM;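 active = activity above about 14%, limit read from the data; passing the limit was not always enough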
Target sequence (P20393 whole entry, looked up): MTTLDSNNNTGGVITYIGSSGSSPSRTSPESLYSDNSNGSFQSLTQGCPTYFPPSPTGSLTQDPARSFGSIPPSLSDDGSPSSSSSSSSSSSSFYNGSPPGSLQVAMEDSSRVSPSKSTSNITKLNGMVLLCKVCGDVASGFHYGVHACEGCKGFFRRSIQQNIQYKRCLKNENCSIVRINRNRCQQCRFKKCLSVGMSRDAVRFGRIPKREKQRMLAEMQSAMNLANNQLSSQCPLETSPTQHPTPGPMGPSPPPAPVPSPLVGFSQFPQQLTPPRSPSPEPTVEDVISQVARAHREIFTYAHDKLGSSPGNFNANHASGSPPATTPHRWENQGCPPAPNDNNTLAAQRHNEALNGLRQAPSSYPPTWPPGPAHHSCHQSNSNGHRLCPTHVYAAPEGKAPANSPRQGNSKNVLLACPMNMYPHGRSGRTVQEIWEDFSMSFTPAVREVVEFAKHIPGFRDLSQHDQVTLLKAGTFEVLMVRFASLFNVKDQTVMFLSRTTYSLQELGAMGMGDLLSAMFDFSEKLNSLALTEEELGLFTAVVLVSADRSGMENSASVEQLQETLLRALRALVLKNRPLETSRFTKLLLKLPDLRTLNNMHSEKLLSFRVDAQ
Rev-erbA confirm = Rev-erb alpha (human) modulation, hit confirmation. Rev-erb alpha FITC-DNA binding, fluorescence polarization, 90 min. AID 1259319. shares compounds with NR1D1 modulator. activation, % at 25 µM. 3,000 compounds, 61% hits;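 active = activation at or above a set limit, or at least 3 SD above the negative control mean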
RORg counter = RORgamma DNA-binding activity, dose-response counter-screen; shares compounds with NR1D1 modulator; purified RORgamma protein-FITC-DNA binding, fluorescence polarization; IC50, µM; 910 compounds, 8% hits; AID 1259320;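 active = Compounds whose fitted half-maximal concentration for disrupting protein-DNA binding is below 10 micromolar; the record names Rev-erb in its text, so the target is in doubt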
Hits are given with their value; i = inactive; nt = not tested or not shown.

SMILES | PG9 Ab binder | NR2E3 ag-1 | PKA-R1A activ | PKA-R2B activ | NR2E3 ag-2 | NR1D1 modulator | Rev-erbA confirm | others
O=C(O)c1cc(-c2ccc(/C=C3/SC(=S)N(Cc4ccccc4)C3=O)o2)ccc1Cl | i | i | i | i | nt | 21 | i
COC(=O)c1cc(C(c2ccccc2O)C2CCCO2)n2cccc(C(C)(C)C)c12 (configuration not stated) | nt | nt | nt | nt | nt | i | nt
COc1ccccc1Oc1ccc2c(c1)C(=O)N(c1ccc(Br)c3cccnc13)C2=O | i | i | i | i | i | 39 | 22
CC(=O)CC[C@H]1CC[C@]2(CCCN(S(=O)(=O)C3CCCCC3)C2)O1 | nt | nt | nt | nt | nt | i | nt
COc1ccc2[nH]c3c(c2c1)CCN[C@]31C(=O)N(Cc2cn(Cc3ccccc3)nn2)c2ccc(F)cc21 | nt | nt | nt | nt | nt | i | nt
CCOc1ccc(NC(=O)CSc2nc(C3CC3)nc3ccccc23)cc1 | i | i | i | i | i | 129 | 59 | RORg counter=i
COC(=O)C1CN(C2CCCC2)CCS(=O)(=O)N1Cc1ccc(Cl)cc1 (configuration not stated) | nt | nt | nt | nt | nt | i | nt
COc1ccc(-c2nc3ccc(Br)cn3c2Cc2ccccc2C(F)(F)F)cc1OC | i | i | nt | nt | nt | 16 | i
COC(=O)c1ccc(S(=O)(=O)NCCSc2nnc3c4ccccc4n(C)c3n2)cc1 | nt | i | i | i | i | 29.2 | 17.7
CSc1ccccc1OCc1cc(C(=O)NC(C)c2cnn(C)c2)no1 (configuration not stated) | i | i | i | i | i | i | nt
CCOC(=O)C1=CCN(S(=O)(=O)c2ccc(Br)cc2)C1c1cccc(Br)c1 (configuration not stated) | i | nt | nt | nt | nt | i | nt
COC(=O)c1ccc(N/C=C/C(=O)c2ccc(OC)c(OC)c2)cc1 | i | i | i | i | i | 23.2 | i
COC(=O)c1c(NC2=NS(=O)(=O)c3ccccc32)sc2c1CCC(C(C)(C)C)C2 (configuration not stated) | i | i | i | i | nt | 30 | 19
COc1ccc(Br)cc1CSC(=N)N | i | i | i | i | i | i | nt
CCOC(=O)C1=NOC(C(=O)NCc2ccccc2)(C(=O)c2ccc(OC)cc2)C1 (configuration not stated) | nt | nt | nt | nt | nt | i | nt
CCCC(=O)N1CCC[C@]2(CC[C@H](CCC#N)O2)C1 | nt | nt | nt | nt | nt | i | nt
CC(C)CSc1nnc2c3ccccc3n(C)c2n1 | i | i | i | i | i | 19.8 | i
CNC(C)[C@@H]1CC[C@@H](N)[C@@H](O[C@@H]2[C@H](O)[C@@H](O[C@@H]3OC[C@](C)(O)[C@H](NC)[C@H]3O)[C@H](N)C[C@@H]2N)O1 (some centres not stated) | nt | nt | nt | nt | nt | i | nt
COc1ccc(-c2nc3ccc(C)cn3c2Cc2ccccc2C(F)(F)F)cc1OC | i | nt | nt | nt | nt | i | nt
Cc1cc(NC(=O)CSc2nc(-c3cccs3)nc3ccccc23)no1 | i | i | i | i | i | 28 | 19
O=C(CS(=O)(=O)c1ccccc1)CS(=O)(=O)c1ccccc1 | i | nt | nt | nt | nt | i | nt
Cc1cc(CNC(=O)Cc2ccccc2)c2ccccc2n1 | i | i | i | i | i | i | nt
CN(C)CCNc1ccc2ncn3c4ccc(O)cc4c(=O)c1c23 | i | i | i | i | nt | 19.8 | 24.0
Cc1cc(C)c2c(=O)[nH]c(=O)n(Cc3ccccc3)c2n1 | i | i | i | i | i | 23 | i
COc1ccc(-c2cc(C(=O)Nc3ccc(Br)cc3)no2)cc1 | i | i | i | i | i | 34.8 | i
SMILES | PG9 Ab binder | NR2E3 ag-1 | PKA-R1A activ | PKA-R2B activ | NR2E3 ag-2 | NR1D1 modulator | Rev-erbA confirm | others
COc1ccc(-n2c(SCc3nc4ccccc4[nH]3)nc3ccccc3c2=O)cc1 | nt | nt | nt | nt | nt | i | nt
COCC(=O)N(c1ccc(C(C)(C)C)cc1)C(C(=O)NC(C)(C)C)c1cccnc1 (configuration not stated) | nt | nt | nt | nt | nt | i | nt
CC(=O)c1cc2c(cc1NC(=O)c1cccc(S(=O)(=O)N3CCN(C)CC3)c1)OCO2 | i | i | i | i | i | 20 | i
C=CCN1C(=O)/C(=C\C=C2\N(C)c3ccccc3C2(C)C)SC1=S | i | i | i | i | i | 25 | 39 | RORg counter=i
O=[N+]([O-])c1ccc(CSc2nnc(-c3cccc(Cl)c3)n2Cc2ccco2)cc1 | nt | nt | nt | nt | nt | i | nt
Cc1cc(C)cc(NC(=O)C2CCN(S(=O)(=O)c3ccc4c(c3)NC(=O)C(C)S4)CC2)c1 (configuration not stated) | i | i | i | i | i | i | nt
Cc1cc(Cl)ccc1Oc1ncc(-c2ccc(Cl)cc2)cn1 | i | i | i | i | i | 23.7 | 17.9
Cc1ccc2nc(-c3ccc(F)cc3)c(Cc3ccccc3C(F)(F)F)n2c1 | i | i | nt | nt | nt | 17 | i
COc1ccc2oc(=O)c(C(=O)NCc3ccc(F)cc3)cc2c1 | i | i | i | i | i | 29.8 | i
C/C(=N\NC(=O)CSc1nnc(-c2ccccc2)n1-c1ccc(C)cc1)c1ccc(-c2ccccc2)cc1 | nt | nt | nt | nt | nt | i | nt
O=C(Nc1nc(-c2cccs2)c(C(=O)C(F)(F)F)s1)c1ccccc1 | i | i | i | i | i | i | nt
O=C(O)Cc1cccc(-c2ccccc2)c1 | nt | nt | nt | nt | nt | i | nt
COc1ccc(-c2cc(C(=O)Nc3cc(C)on3)no2)cc1OC | i | i | i | i | i | 36.4 | 28.9
COc1ccccc1NC(=O)c1oc2ccccc2c1NC(=O)c1ccco1 | i | i | i | i | i | 27 | i
CCc1ccccc1NC(=O)CSc1nc2c(c(-c3ccco3)c1C#N)CCCC2 | i | i | i | i | i | 29 | 20
CC(=O)[C@@]12O[C@](C)(c3ccccc3)O[C@@H]1CC1C3CCC4=CC(=O)CC[C@]4(C)C3CC[C@@]12C (some centres not stated) | nt | nt | nt | nt | nt | i | nt
O=C(C1CCN(c2cncnc2)CC1)N1CCCC1 | nt | nt | nt | nt | nt | i | nt
CC[C@H](NC(=O)[C@@H](Cc1ccccc1)NC(=O)[C@H]1O[C@@H](n2cnc3c(=O)[nH]c(N)nc32)[C@H](O)[C@@H]1O)c1ccccc1 | i | nt | nt | nt | nt | i | nt
COC(=O)[C@]12C[C@H](CC(=O)N3CCC(c4ccccc4)CC3)C(=O)N(CCc3ccc(OC)c(OC)c3)C1=C[C@H](C(C)C)O[C@@H]2C1CC1 | nt | nt | nt | nt | nt | i | nt
COC(=O)C1CN(Cc2ccccc2)CCS(=O)(=O)N1Cc1ccc(Cl)cc1 (configuration not stated) | nt | nt | nt | nt | nt | i | nt
Cc1ccccc1N1CCN(C2=Nc3ccccc3Sc3ccccc32)CC1 | nt | nt | nt | nt | nt | i | nt
COc1ccccc1CNc1nc(NCc2ccc(C(C)C)cc2)c2sccc2n1 | i | i | nt | nt | nt | i | nt
COC(=O)[C@]12C[C@H](CC(=O)NCCCCc3ccccc3)C(=O)N(CCc3ccc(OC)c(OC)c3)C1=C[C@H](COCc1ccccc1)O[C@@H]2C | nt | nt | nt | nt | nt | i | nt
